Test: Toxicity liver stage against HepG2, at 10uM
Type: cell-based
Design: test concentration 10 uM, cell line HepG2-A16-CD81EGFP
Conditions: human, HepG2-A16-CD81EGFP cells; read-out: INHIBITION
Procedure, shortened: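 Uninfected HepG2-A16-CD81EGFP cells, 3 × 10^3 per well, 1536-well, plated on prespotted compound at 10 μM final, parasite-free screening media added to match infected plates; puromycin 10 μM positive, DMSO 0.5% negative; run in parallel with 48 h PbLuc assay at 37 °C, 5% CO2; viability by CellTiter-Glo luminescence, normalized to controls.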

Row | SMILES | cytotoxicity at 10 µM
1 | CCC(=O)N1CCC(Cc2ccccc2-c2ccccc2)(C(N)=O)C1 (stereo not given) | -0.105%
2 | Cc1cc(NC(=O)CN2CCC(N(C)Cc3ncc(C)o3)C2)n(C)n1 (stereo not given) | -6.49%
3 | O=S(=O)(c1ccccc1)N1C[C@@H]2COC[C@]2(CN2CCOCC2)C1 | 2.32%
4 | Cc1nn(Cc2ccc(C(=O)NC3CCS(=O)(=O)C3)cc2)c(C)c1Br (stereo not given) | -3.71%
5 | CCC1=NC2(CCC(C(=O)Nc3ccc(F)cc3)CC2)C(=O)N1C (stereo not given) | 2.26%
6 | c1cncc(-c2noc(CNCC3CCCN3c3cccnn3)n2)c1 (stereo not given) | -4.6%
7 | CCC(C(=O)NC1CCN(S(C)(=O)=O)CC1)n1cccn1 (stereo not given) | -2.42%
8 | CN(Cc1noc(C2CC2)n1)C1CCN(CCc2cccs2)C1 (stereo not given) | -5.98%
9 | NC(=O)CC1CCN(C(=O)CCOc2ccc(Cl)cc2)CC1 | -7.98%
10 | Brc1cc(CNCc2nnc3n2CCC3)cs1 | -6.22%
11 | CCc1ncc(C(=O)N(C)C(C)c2ccc3c(c2)OCCO3)cn1 (stereo not given) | -2.96%
12 | O=C1CC2(CCN(C(=O)c3cccc(Cl)c3)CC2)CN1 | -3.02%
13 | CN(CCn1ccnc1-c1ccccn1)S(C)(=O)=O | 12%
14 | O=C(c1ncoc1-c1ccco1)N1CCCN(c2nccs2)CC1 | 2.99%
15 | CC(C)N(CCCNC(=O)C1CCOCC1)S(C)(=O)=O | 0.617%
16 | Cn1nc(C2CCCN(Cc3ccc(F)c(F)c3)C2)c2nccnc21 (stereo not given) | -2.9%
17 | Cn1cnnc1C1CCCN(Cc2nc(Cc3ccccc3)no2)C1 (stereo not given) | -4.29%
18 | Cc1cnccc1CN1CC[C@@](C)(O)[C@H](Oc2ccccc2)C1 | -1.78%
19 | CCNc1ccnc(N2Cc3cnc(CC(C)C)nc3C2)n1 | 10.4%
20 | Cc1nsc(NCc2ccc(S(=O)(=O)N(C)C(C)C)cc2)n1 | 16.2%
21 | Cc1cc(C)cc(NCCC(=O)NCc2cccnc2N(C)C)c1 | -0.211%
22 | Cc1ccc(N2CCCC(N(C)c3ncnc4c3CCC4)C2)nn1 (stereo not given) | 6.86%
23 | CN(C)c1nccc(CNC(=O)NC(C)(C)C)n1 | -7.36%
24 | Cc1nc2c(c(NCCCN3CCOCC3)n1)CCN(C)C2 | 8.12%
25 | CCCc1cncnc1N1CCC(NCc2ccc(O)cc2)CC1 | 3.8%
26 | CN(C)C(=O)NCc1cc(=O)n2c(n1)CN(Cc1ccoc1)CCC2 | -99.3%
27 | Cc1ccc(N2CC[C@H]3C[C@@H](C(=O)N4CCOCC4)O[C@H]3C2)nn1 | 4.94%

Row | SMILES | cytotoxicity at 10 µM
28 | CN(Cc1cccc(OCCO)c1)Cc1cccc2ncccc12 | 26%
29 | CCN(Cc1noc(CC(C)C)n1)Cc1ncccc1C(=O)O | -37.2%
30 | CCc1nc(CN2CCN(C(=O)COCc3ccccc3)CC2)no1 | 2.41%
31 | Cc1ncc(-c2ccnc(SCCN)n2)c(-c2ccco2)n1 | -14.8%
32 | Cc1ccc(CN2CCOC3(COCCN(S(C)(=O)=O)C3)C2)s1 (stereo not given) | 10.8%
33 | CC(=O)N1CCC(NC(=O)N2CCN(c3cnccn3)CC2)CC1 | 6.47%
34 | CCc1nc(CCNC(=O)Nc2cccc(C(=O)NC)c2C)cs1 | -11.2%
35 | O=C(c1ccncc1)N1CCc2c(COCC3CC3)cncc2C1 | -78.7%
36 | O=C1CC[C@H](C(=O)N(Cc2cccc(Br)c2)C2CC2)N1 | 7.24%
37 | Cc1cc(C)n(CC2CCCN2CC(=O)Nc2cc(C(C)C)no2)n1 (stereo not given) | 0.407%
38 | Cc1cccc(S(=O)(=O)N2C[C@@H]3C[C@@H](c4nc(C)no4)O[C@@H]3C2)c1 | -1.05%
39 | CCN(CC(=O)N(C)C)C(=O)c1cc(-c2cccc(Cl)c2)no1 | 6.17%
40 | CC(C)C(=O)N1CCC(NC2CCSCC2)C1 (stereo not given) | -3.54%
41 | CCC(=O)NC1CCCN(C(=O)Nc2cc(-c3ccccc3)on2)C1 (stereo not given) | 6.64%
42 | CN1CCC(c2nnc3n2CCN(S(=O)(=O)c2ccccc2Cl)C3)CC1 | 2.58%
43 | O=C(Cc1cccc(F)c1)NC1CCCc2cn[nH]c21 (stereo not given) | 16.5%
44 | COCc1noc(Cn2c(C)cc(C(F)(F)F)cc2=O)n1 | 2.65%
45 | CCOCC(=O)N1CCCC2(CCN(c3ccccc3)C2=O)C1 (stereo not given) | 2.02%
46 | Cc1nc(COC[C@H]2CCC[C@]23CN(CC2CC2)CCO3)cs1 | -76.9%
47 | c1cc(CN2CCCC(c3ccnc4nccn34)C2)ccn1 (stereo not given) | -3.29%
48 | O=C(CCOc1ccccc1F)N1CCCCC1Cn1cccn1 (stereo not given) | -4.47%
49 | CC(=O)N1CCN(Cc2ccsc2)CC2(CC(=O)N(C)C2)C1 (stereo not given) | -1.27%
50 | O=C(NCCCn1cccn1)C1CCC(=O)N(Cc2ccccc2F)C1 (stereo not given) | -3.75%
51 | Cc1cnc(N2CCCC3(CCOCC3)C2)nc1 | -116%
52 | CCn1nc2c(cc1=O)CN(Cc1nc3ccccc3o1)CC2 | -8.9%
53 | CN1CCCc2cc(CNC(=O)c3cc[n+]([O-])cc3)ccc21 | -1.11%
54 | Cc1cc(C(F)(F)F)n2nc(C3CCCN3C3CCSCC3)cc2n1 (stereo not given) | 1.77%

Row | SMILES | cytotoxicity at 10 µM
55 | O=C(O)c1ccc(CNC(=O)C2CCN(Cc3ccco3)CC2)s1 | -0.861%
56 | c1cnn(CCN2CCOC(Cn3cccn3)C2)c1 (stereo not given) | -10.3%
57 | CO[C@@H]1CCN(S(=O)(=O)c2cn(C)cn2)[C@H]1Cc1cnn(C)c1 | 4.56%
58 | CC(C)N(C)Cc1cn2c(n1)CN(Cc1ccsc1)CC2 | -16.1%
59 | c1ccc(CN2Cc3nccn3CC(Cn3cncn3)C2)nc1 (stereo not given) | -141%
60 | CC(C)(C)Nc1c(C2CCN(C(=O)C(C)(C)C)CC2)nc2ccccn12 | 6.53%
61 | CCOc1cc(CN(C)CCC(=O)OC)ccc1OC(F)F | -0.769%
62 | Cc1ccc(N2CCCC(N(C)Cc3cc(C)no3)C2)nn1 (stereo not given) | 11.9%
63 | CC(NC(=O)OC(C)(C)C)c1nnc(S(=O)(=O)Cc2ccc(Cl)cc2)o1 (stereo not given) | -8.92%
64 | O=C(O)C1CCCCN1C(=O)c1cccc(C(F)(F)F)c1 (stereo not given) | -5.95%
65 | Cc1cnc(C)c(N2CCCC(CO)(Cc3ccccc3C)C2)n1 (stereo not given) | -17.2%
66 | CCS(=O)(=O)N1CCC(NC(=O)c2cc(C)ccc2O)CC1 | -8.92%
67 | O=C(CCc1ccccc1F)NS(=O)(=O)c1ccc2c(c1)OCCO2 | -18.6%
68 | Cn1cc(CN2CC[C@H]3O[C@@H](COCc4cccnc4)CC[C@H]32)cn1 | -73.8%
69 | CC1(C)Cc2nc(C(C)(C)C)ncc2C(NC(=O)Cc2nnn[nH]2)C1 (stereo not given) | -3.67%
70 | CC(C)CCCNC(=O)Nc1ccc(F)c(C(N)=O)c1 | -2.73%
71 | CCn1nc2c(cc1=O)CN(Cc1nc(CCOC)no1)CC2 | -9.24%
72 | COc1ccc(CN2C[C@@H](O)[C@](O)(CNC(=O)c3ccccn3)C2)cc1 | 8.46%
73 | Cc1noc(C)c1CN1C(=O)[C@@H]2CC[C@H]1CN(Cc1cscn1)C2 | 0.854%
74 | CC(C)n1cnnc1CN1C(=O)CCc2ccccc21 | 0.0849%
75 | Cc1nccn1CCC1CCCCN1Cc1ccc2c(c1)OCCO2 (stereo not given) | -7.63%
76 | Cc1nc(C2CCCN(C(=O)c3cnn(C(C)(C)C)c3)C2)no1 (stereo not given) | 0.818%
77 | O=C(NCC[S+]([O-])Cc1ccccc1)c1ccc2[nH]c(=O)[nH]c2c1 (stereo not given) | 6.11%
78 | CC(C)CCN(CCC(C)C)Cc1nc2c(cnn2C)c(=O)[nH]1 | -5.57%
79 | Cc1c(NC(=O)CN2CCN(C3CCCC3)C(=O)C2)cnn1C | 5.25%
80 | CO[C@H]1CC[C@H]2[C@H]1OCCN2Cc1ccc(F)cc1 | 7.34%
